Assay results: ChEMBL document CHEMBL1909525, “Synthesis and anticonvulsant activity of novel 2,6-diketopiperazine derivatives. Part 1: perhydropyrrole[1,2-a]pyrazines” (Eur J Med Chem, 2011)
Activity calls are given as the source filed them. The calls are words filed in the database; no cut-off is given here.

Columns and labels:
Mus musculus [1] = test: Anticonvulsant activity in albino Carworth Farms No.1 mouse assessed as protection against electric-current for 3 secs-induced seizure at 100 mg/kg, ip after 2 hrs by 6Hz minimal clonic seizure test; type: functional, organism-based; parameters: dose 100 mg/kg
Outline: (§1)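 6 Hz psychomotor seizure test in mice. Compound given i.p. as a suspension in 0.5% methylcellulose. Corneal stimulation at 32 mA, 0.2-ms monopolar rectangular pulses at 6 Hz for 3 s, from a constant-current device. Tests run 0.25–4 h after dosing. A mouse counted as protected if it resumed normal exploratory behaviour within 10 s; scored as protected/tested.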

Mus musculus [2] = test: Neurotoxicity in albino Carworth Farms No.1 mouse assessed as motor impairment at 30 mg/kg, ip after 0.5 hrs by rotarod test; type: toxicity, organism-based; parameters: dose 30 mg/kg, route intraperitoneal; details: in vivo
Outline: (§2)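 Rotorod neurotoxicity in mice at 6 r.p.m. Compound given i.p. (30, 100, 300 mg/kg) in 0.5% methylcellulose; tested at 30 min and 4 h. Impairment is inability to keep equilibrium on the rod for a given time; scored as impaired/tested.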

Mus musculus [3] = test: Neurotoxicity in albino Carworth Farms No.1 mouse assessed as motor impairment at 100 mg/kg, ip after 0.5 hrs by rotarod test; type: toxicity, organism-based; parameters: dose 100 mg/kg, route intraperitoneal; details: in vivo; outline: as §2
Mus musculus [4] = test: Neurotoxicity in albino Carworth Farms No.1 mouse assessed as motor impairment at 300 mg/kg, ip after 0.5 hrs by rotarod test; type: toxicity, organism-based; parameters: dose 300 mg/kg, route intraperitoneal; details: in vivo; outline: as §2
Mus musculus [5] = test: Anticonvulsant activity in albino Carworth Farms No.1 mouse assessed as protection against electric-current for 3 secs-induced seizure at 100 mg/kg, ip after 0.25 hrs by 6Hz minimal clonic seizure test; type: functional, organism-based; parameters: dose 100 mg/kg; outline: as §1
Mus musculus [6] = test: Anticonvulsant activity in albino Carworth Farms No.1 mouse assessed as protection against subcutaneous metrazol-induced seizure at 30 mg/kg, ip after 0.5 hrs; type: functional, organism-based; parameters: dose 30 mg/kg
Outline: (§3)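 Mouse scMET test. Compound given i.p. (30, 100 or 300 mg/kg) in 0.5% methylcellulose. Pentylenetetrazole 85 mg/kg (CD97) given s.c. at 0.5 or 4 h, then mice observed for 30 min. Protection is absence of clonic spasms; scored as protected/tested.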

Mus musculus [7] = test: Anticonvulsant activity in albino Carworth Farms No.1 mouse assessed as protection against subcutaneous metrazol-induced seizure at 30 mg/kg, ip after 4 hrs; type: functional, organism-based; parameters: dose 30 mg/kg; outline: as §3
Mus musculus [8] = test: Anticonvulsant activity in albino Carworth Farms No.1 mouse assessed as protection against subcutaneous metrazol-induced seizure at 100 mg/kg, ip after 0.5 hrs; type: functional, organism-based; parameters: dose 100 mg/kg; outline: as §3
Mus musculus [9] = test: Anticonvulsant activity in albino Carworth Farms No.1 mouse assessed as protection against subcutaneous metrazol-induced seizure at 100 mg/kg, ip after 4 hrs; type: functional, organism-based; parameters: dose 100 mg/kg; outline: as §3
Mus musculus [10] = test: Anticonvulsant activity in albino Carworth Farms No.1 mouse assessed as protection against subcutaneous metrazol-induced seizure at 300 mg/kg, ip after 0.5 hrs; type: functional, organism-based; parameters: dose 300 mg/kg; outline: as §3
Mus musculus [11] = test: Anticonvulsant activity in albino Carworth Farms No.1 mouse assessed as protection against subcutaneous metrazol-induced seizure at 300 mg/kg, ip after 4 hrs; type: functional, organism-based; parameters: dose 300 mg/kg; outline: as §3
Mus musculus [12] = test: Anticonvulsant activity in albino Carworth Farms No.1 mouse assessed as protection against electric-current for 3 secs-induced seizure at 100 mg/kg, ip after 4 hrs by 6Hz minimal clonic seizure test; type: functional, organism-based; parameters: dose 100 mg/kg; outline: as §1
Mus musculus [13] = test: Neurotoxicity in albino Carworth Farms No.1 mouse assessed as motor impairment at 100 mg/kg, ip after 0.25 hrs by rotarod test; type: toxicity, organism-based; parameters: dose 100 mg/kg, route intraperitoneal; details: in vivo
Outline: (§4)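 Rotorod neurotoxicity in mice (18–25 g) following i.p. dosing of a suspension in 0.5% methylcellulose in water, tested at intervals between 0.25 and 4 h. Impairment was scored as failure to keep equilibrium on a 6 r.p.m. rod, reported as number impaired/number tested.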

Mus musculus [14] = test: Neurotoxicity in albino Carworth Farms No.1 mouse assessed as motor impairment at 100 mg/kg, ip after 2 hrs by rotarod test; type: toxicity, organism-based; parameters: dose 100 mg/kg, route intraperitoneal; details: in vivo; outline: as §4
Mus musculus [15] = test: Neurotoxicity in albino Carworth Farms No.1 mouse assessed as motor impairment at 100 mg/kg, ip after 4 hrs by rotarod test; type: toxicity, organism-based; parameters: dose 100 mg/kg, route intraperitoneal; details: in vivo; outline: as §2
Mus musculus [16] = test: Anticonvulsant activity in ip dosed albino Carworth Farms No.1 mouse assessed as protection against electric-current for 3 secs-induced seizure after 0.25 hrs by 6Hz minimal clonic seizure test; type: functional; details: albino Carworth Farms No.1, ip
Mus musculus [17] = test: Anticonvulsant activity in ip dosed albino Carworth Farms No.1 mouse assessed as time needs to show peak effect for electric-current for 3 secs-induced seizure after 0.25 hrs by 6Hz minimal clonic seizure test; type: functional
[18] = Neurotoxicity in ip dosed albino Carworth Farms No.1 mouse assessed as motor impairment after 0.5 hrs by rotarod test; type: toxicity, organism-based; details: Carworth Farms No.1 (albino), in vivo
Outline: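 Rotorod test in mice (18–25 g) dosed i.p. with compound suspended in 0.5% methylcellulose in water. Tested 30 min after dosing. Impairment was scored as inability to keep equilibrium on a 6 r.p.m. rod. TD50 came from groups of ≥8 mice at the time of peak effect, with 95% confidence intervals by probit analysis (Finney method).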

Mus musculus [19] = test: Neurotoxicity in albino Carworth Farms No.1 mouse assessed as motor impairment at 100 mg/kg, ip after 1 hr by rotarod test; type: toxicity, organism-based; parameters: dose 100 mg/kg, route intraperitoneal; details: in vivo; outline: as §4
Mus musculus [20] = test: Anticonvulsant activity in albino Carworth Farms No.1 mouse assessed as protection against maximal electroshock-induced seizure at 30 mg/kg, ip after 0.5 hrs; type: functional, organism-based; parameters: dose 30 mg/kg
Outline: (§5)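 Mouse MES test with compound given i.p. (30, 100 or 300 mg/kg) in 0.5% methylcellulose; tested at 0.5 and 4 h. Corneal stimulus of 50 mA at 60 Hz for 0.2 s, electrodes primed with 0.5% butacaine in 0.9% NaCl. Protection is abolition of hindlimb tonic extension; scored as protected/tested.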

Mus musculus [21] = test: Anticonvulsant activity in albino Carworth Farms No.1 mouse assessed as protection against maximal electroshock-induced seizure at 30 mg/kg, ip after 4 hrs; type: functional, organism-based; parameters: dose 30 mg/kg; outline: as §5
Mus musculus [22] = test: Anticonvulsant activity in albino Carworth Farms No.1 mouse assessed as protection against maximal electroshock-induced seizure at 100 mg/kg, ip after 0.5 hrs; type: functional, organism-based; parameters: dose 100 mg/kg; outline: as §5
Mus musculus [23] = test: Anticonvulsant activity in albino Carworth Farms No.1 mouse assessed as protection against maximal electroshock-induced seizure at 100 mg/kg, ip after 4 hrs; type: functional, organism-based; parameters: dose 100 mg/kg; outline: as §5
Mus musculus [24] = test: Anticonvulsant activity in albino Carworth Farms No.1 mouse assessed as protection against maximal electroshock-induced seizure at 300 mg/kg, ip after 0.5 hrs; type: functional, organism-based; parameters: dose 300 mg/kg; outline: as §5
Mus musculus [25] = test: Anticonvulsant activity in albino Carworth Farms No.1 mouse assessed as protection against maximal electroshock-induced seizure at 300 mg/kg, ip after 4 hrs; type: functional, organism-based; parameters: dose 300 mg/kg; outline: as §5
Mus musculus [26] = test: Neurotoxicity in albino Carworth Farms No.1 mouse assessed as motor impairment at 30 mg/kg, ip after 4 hrs by rotarod test; type: toxicity, organism-based; parameters: dose 30 mg/kg, route intraperitoneal; details: in vivo; outline: as §2
Mus musculus [27] = test: Neurotoxicity in albino Carworth Farms No.1 mouse assessed as motor impairment at 300 mg/kg, ip after 4 hrs by rotarod test; type: toxicity, organism-based; parameters: dose 300 mg/kg, route intraperitoneal; details: in vivo; outline: as §2
Mus musculus [28] = species: Mus musculus; test: Protective index, ratio of TD50 for albino Carworth Farms No.1 mouse to ED50 for albino Carworth Farms No.1 mouse by 6Hz minimal clonic seizure test; type: functional
Outline: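 Mouse 6 Hz (32 mA) quantification, compound given i.p. at the time of peak effect. Groups of at least eight mice at varied doses.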

Mus musculus [29] = test: Anticonvulsant activity in albino Carworth Farms No.1 mouse assessed as protection against electric-current for 3 secs-induced seizure at 100 mg/kg, ip after 1 hr by 6Hz minimal clonic seizure test; type: functional, organism-based; parameters: dose 100 mg/kg; outline: as §1

SMILES	Activity (Mus musculus [1])	Activity (Mus musculus [2])	Activity (Mus musculus [3])	Activity (Mus musculus [4])	Activity (Mus musculus [5])	Activity (Mus musculus [6])	Activity (Mus musculus [7])	Activity (Mus musculus [8])	Activity (Mus musculus [9])	Activity (Mus musculus [10])	Activity (Mus musculus [11])	Activity (Mus musculus [12])	Activity (Mus musculus [13])	Activity (Mus musculus [14])	Activity (Mus musculus [15])	Time (Mus musculus [17]) [h]	Activity (Mus musculus [19])	Activity (Mus musculus [20])	Activity (Mus musculus [21])	Activity (Mus musculus [22])	other results
CCOC(=O)CN1C(=O)[C@H](c2ccccc2)N2CCC[C@H]2C1=O	inactive	Non-toxic	Non-toxic	Toxic	Active	inactive	inactive	inactive	inactive	inactive	inactive	inactive	Non-toxic	Non-toxic	Non-toxic	0.25	Non-toxic	inactive	inactive	Active	ED50 (Mus musculus [16]): 55.6 mg/kg; TD50 at 0.5 h [18]: 178 mg/kg; Activity (Mus musculus [23]): inactive; Activity (Mus musculus [24]): Active; Activity (Mus musculus [25]): Active; Activity (Mus musculus [26]): Non-toxic; Activity (Mus musculus [27]): Non-toxic
O=C1NC(=O)[C@@H](c2ccccc2)N2CCC[C@@H]12	inactive	Non-toxic	Non-toxic	Non-toxic	inactive	inactive	inactive	inactive	inactive	inactive	inactive	inactive	Non-toxic	Non-toxic	Non-toxic	0.25	Non-toxic	inactive	inactive	inactive	Ratio TD50/ED50 (Mus musculus [28]): 12.2; Activity (Mus musculus [23]): inactive; Activity (Mus musculus [24]): inactive; Activity (Mus musculus [25]): inactive; Activity (Mus musculus [29]): inactive; Activity (Mus musculus [26]): Non-toxic; Activity (Mus musculus [27]): Non-toxic
